Tests used:
Assay type in all cases: functional, cell-based
[1] = system: KB; assay: Antiproliferative activity against human KB cells after 72 hrs by MTT assay
Summary of the method: (§1)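 Cells in 10% fetal calf serum, RPMI 1640 for all lines except MCF-7 (DMEM). Log-phase cells seeded at 2×10⁴ cells/ml, 37 °C, 5% CO₂. Compounds added after 24 h, then 72 h at 37 °C. MTT (5 mg/ml saline stock) for 3 h, formazan dissolved in DMSO, A570 read (ref 655 nm). IC₅₀ from dose-response curves. Mean of three independent experiments.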

[2] = Antiproliferative activity against human CNE2 cells after 72 hrs by MTT assay; conditions: CNE-2, 72 h; summary of the method: as §1
[3] = system: MGC-803; assay: Antiproliferative activity against human MGC803 cells after 72 hrs by MTT assay; conditions: MGC-803, 72 h; summary of the method: as §1
[4] = Antiproliferative activity against human GLC82 cells after 72 hrs by MTT assay; conditions: GLC82, 72 h; summary of the method: as §1
[5] = system: MDA-MB-453; assay: Antiproliferative activity against human MDA-MB-453 cells after 72 hrs by MTT assay; conditions: MDA-MB-453, 72 h; summary of the method: as §1
[6] = system: MCF7; assay: Antiproliferative activity against human MCF7 cells after 72 hrs by MTT assay; conditions: MCF7, 72 h; summary of the method: as §1

SMILES | IC50 [1] [µM] | IC50 [2] [µM] | IC50 [3] [µM] | IC50 [4] [µM] | IC50 [5] [µM] | IC50 [6] [µM]
CCCCn1cnc2c(c(C)nc3ccccc32)c1=O | > 50 | > 50 | > 50 | > 50 | > 50 | > 50
CCCn1cnc2c(c(C)nc3ccccc32)c1=O | > 50 | > 50 | > 50 | > 50 | > 50 | > 50
Cc1nc2ccccc2c2ncn(C(C)C)c(=O)c12 | > 50 | > 50 | > 50 | > 50 | > 50 | > 50
Cc1nc2ccccc2c2ncn(N)c(=O)c12 | > 50 | > 50 | > 50 | > 50 | > 50 | > 50
Cc1nc2ccccc2c2ncn(CCO)c(=O)c12 | > 50 | > 50 | > 50 | > 50 | > 50 | > 50
Cc1nc2ccccc2c2ncn(CCN)c(=O)c12 | 39.8 | > 50 | 39.9 | > 50 | 45.7 | 43.5
Cc1nc2ccccc2c2ncn(CCc3ccccc3)c(=O)c12 | > 50 | > 50 | > 50 | 35.2 | 49.5 | > 50
Cc1nc2ccccc2c2ncn(Cc3ccccc3)c(=O)c12 | > 50 | 26.5 | > 50 | > 50 | > 50 | > 50
CCn1cnc2c(c(C)nc3ccccc32)c1=O | > 50 | > 50 | > 50 | > 50 | > 50 | > 50
CCC(C)n1cnc2c(c(C)nc3ccccc32)c1=O (stereo not given) | > 50 | > 50 | > 50 | > 50 | > 50 | > 50
Cc1nc2ccccc2c2ncn(CC(C)C)c(=O)c12 | > 50 | > 50 | > 50 | > 50 | > 50 | > 50
Cc1nc2ccccc2c2nc(Oc3cccc4ccccc34)n(-c3ccc(Cl)cc3)c(=O)c12 | 33.9 | 47 | 18.5 | 42.1 | > 50 | 37.9
COc1ccccc1Oc1nc2c(c(C)nc3ccccc32)c(=O)n1-c1ccc(Cl)cc1 | 39.2 | > 50 | > 50 | > 50 | 49.7 | 34
Cc1nc2ccccc2c2nc(Oc3ccc(Br)cc3)n(-c3ccc(Cl)cc3)c(=O)c12 | 29.5 | 28.7 | 15.3 | > 50 | 26.6 | 35.7
Cc1nc2ccccc2c2nc(Oc3ccc4c(c3)OCO4)n(-c3ccc(Cl)cc3)c(=O)c12 | 30.9 | 47.7 | > 50 | > 50 | > 50 | > 50
Cc1nc2ccccc2c2nc(Oc3ccc([N+](=O)[O-])cc3Cl)n(-c3ccc(Cl)cc3)c(=O)c12 | 4.9 | 13.8 | 4.8 | 7.88 | 18.2 | 10.1
Cc1cc(Oc2nc3c(c(C)nc4ccccc43)c(=O)n2-c2ccc(F)cc2)ccc1Cl | > 50 | > 50 | 41.4 | > 50 | > 50 | > 50
Cc1nc2ccccc2c2nc(Oc3ccccc3Cl)n(-c3ccc(F)cc3)c(=O)c12 | > 50 | > 50 | > 50 | > 50 | > 50 | > 50
COc1ccccc1Oc1nc2c(c(C)nc3ccccc32)c(=O)n1-c1ccccc1 | > 50 | > 50 | > 50 | > 50 | > 50 | 35.5
Cc1nc2ccccc2c2nc(Oc3ccc(Cl)cc3Cl)n(-c3ccccc3)c(=O)c12 | 22.8 | 42.9 | > 50 | > 50 | > 50 | > 50
Cc1nc2ccccc2c2nc(NC(C)(C)C)n(-c3ccccc3)c(=O)c12 | > 50 | > 50 | > 50 | > 50 | > 50 | > 50
Cc1nc2ccccc2c2nc(Nc3ccc(Cl)cc3)n(N)c(=O)c12 | > 50 | > 50 | > 50 | > 50 | > 50 | > 50
Cc1nc2ccccc2c2nc(Nc3ccccc3)n(N)c(=O)c12 | 30.3 | > 50 | 14.7 | > 50 | > 50 | > 50
Cc1nc2ccccc2c2nc3n(-c4ccccc4)cnn3c(=O)c12 | > 50 | > 50 | > 50 | > 50 | > 50 | > 50
O=c1[nH]cc(F)c(=O)[nH]1 [FLUOROURACIL] | 9.85 | 17.2 | 16.6 | 15.5 | > 50 | 9.67
